Experimental data taken from ChEMBL document CHEMBL1154820, “Synthesis, characterization and structure-activity relationship of novel N-phosphorylated E,E-3,5-bis(thienylidene)piperid-4-ones” (Eur J Med Chem, 2010).

Assays:
SK-OV-3 = test: Cytotoxicity against human Scov3 cells after 72 hrs by MTT assay; assay type: functional, cell-based
Summary of the method: (§1)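 Cells kept in RPMI-1640 with 10% FBS, 2 mM L-glutamine and gentamicin; seeded at 1×10⁴ cells/well, attached overnight at 37 °C, 5% CO₂. Compounds dissolved in DMSO, diluted into FBS-free medium, tested at […], 10⁻⁵, 10⁻⁶, 10⁻⁷ M in triplicate for 72 h. MTT (5 mg/ml) added for 3 h at 37 °C, formazan dissolved in DMSO, OD read at 590 nm; viability loss versus untreated controls, IC50 read graphically; melphalan as positive control.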

[1] = Cytotoxicity against human Caov3 cells after 72 hrs by MTT assay; assay type: functional, cell-based, Caov-3; summary of the method: as §1
A549 = test: Cytotoxicity against human A549 cells after 72 hrs by MTT assay; assay type: functional, cell-based; summary of the method: as §1
[2] = Homo sapiens, SK-OV-3, 72 h, read-out: IC50
[3] = Homo sapiens, Caov-3, 72 h, read-out: IC50
[4] = Homo sapiens, A549, 72 h, read-out: IC50

SMILES	IC50 (SK-OV-3; sk-ov-3)	IC50 ([1]; caov-3)	IC50 (A549; a549)	IC50 (SK-OV-3; [2]) [µM]	IC50 [1, 3] [µM]	IC50 (A549; [4]) [µM]
O=C1/C(=C/c2cccs2)CNC/C1=C\c1cccs1	Non-toxic	Non-toxic	Non-toxic			
CN1C/C(=C/c2cccs2)C(=O)/C(=C/c2cccs2)C1	Non-toxic	Non-toxic	Non-toxic			
CCOP(=O)(CCCN1C/C(=C\c2cccs2)C(=O)/C(=C/c2cccs2)C1)OCC				40	40	30
CCOP(=O)(CN1C/C(=C\c2cccs2)C(=O)/C(=C/c2cccs2)C1)OCC				38	20	15
CCOP(=O)(CCN1C/C(=C\c2cccs2)C(=O)/C(=C/c2cccs2)C1)OCC				64	70	35
CCOP(=O)(OCC)N1C/C(=C\c2cccs2)C(=O)/C(=C/c2cccs2)C1				30	26	27
O=C1/C(=C/c2cccs2)CN(P(=O)(Oc2ccccc2)Oc2ccccc2)C/C1=C\c1cccs1				60	44	35
CN1C/C(=C\c2cccs2)C(=O)/C(=C/c2cccs2)C1		Non-toxic		85		80
N[C@@H](Cc1ccc(N(CCCl)CCCl)cc1)C(=O)O [MELPHALAN]					50	
